Data as given in ChEMBL document CHEMBL3244267, “Antineoplastic properties of arylsulfonylhdrazones of 3-formylpyridazine 2-oxide and 4-formylpyrimidine 3-oxide” (J Med Chem, 1978).
Calls of active or inactive are those of the source. The calls are words filed in the database; no cut-off is given here.

Legend:
Mus musculus [1] = experiment: Toxicity in mouse Sarcoma 180 cells allografted CD-1 mouse assessed as change in body weight at 40 mg/kg, ip qd for 6 consecutive days starting 24 hrs post implantation (reference value: +13.5 %); format: organism-based; set-up: dose 40 mg/kg, route intraperitoneal; details: in vivo
Sarcoma-180 [2] = experiment: Antitumor activity against mouse Sarcoma 180 cells allografted in CD-1 mouse assessed as mouse survival at 80 mg/kg, ip qd for 6 consecutive days starting 24 hrs post implantation measured after 50 days relative to control; format: functional; details: Sarcoma-180, ip, route intraperitoneal
Method in brief: (§1)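 Female CD-1 mice carrying Sarcoma 180 ascites cells from 7-day donor tumors. Given intraperitoneal doses daily for six consecutive days beginning 24 h after implantation; groups of 10 mice, 5 for some. Read-out is the percentage of mice in each group alive more than 50 days.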

Sarcoma-180 [3] = experiment: Antitumor activity against mouse Sarcoma 180 cells allografted in CD-1 mouse assessed as mouse survival at 60 mg/kg, ip qd for 6 consecutive days starting 24 hrs post implantation measured after 50 days relative to control; format: functional; details: Sarcoma-180, ip, route intraperitoneal; method in brief: as §1
Sarcoma-180 [4] = experiment: Antitumor activity against mouse Sarcoma 180 cells allografted in CD-1 mouse assessed as increase in average survival time at 60 mg/kg, ip qd for 6 consecutive days starting 24 hrs post implantation measured relative to control; format: functional; details: route intraperitoneal
Method in brief: (§2)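 Sarcoma 180 ascites cells propagated in female CD-1 mice; implanted from donors carrying 7-day tumors. Dosed intraperitoneally once daily for six days starting 24 h post-implant; 10 mice per group, 5 for some groups. %T/C = average survival time (treated/control) × 100; mice surviving more than 50 days counted as 50 days. Body-weight change over the therapy period also recorded.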

Sarcoma-180 [5] = experiment: Antitumor activity against mouse Sarcoma 180 cells allografted in CD-1 mouse assessed as increase in average survival time at 80 mg/kg, ip qd for 6 consecutive days starting 24 hrs post implantation measured relative to control; format: functional; details: route intraperitoneal; method in brief: as §2
Sarcoma-180 [6] = experiment: Antitumor activity against mouse Sarcoma 180 cells allografted in CD-1 mouse assessed as mouse survival at 40 mg/kg, ip qd for 6 consecutive days starting 24 hrs post implantation measured after 50 days relative to control; format: functional; details: Sarcoma-180, ip, route intraperitoneal; method in brief: as §1
Mus musculus [7] = experiment: Toxicity in mouse Sarcoma 180 cells allografted CD-1 mouse assessed as change in body weight at 80 mg/kg, ip qd for 6 consecutive days starting 24 hrs post implantation (reference value: +13.5 %); format: organism-based; set-up: dose 80 mg/kg, route intraperitoneal; details: in vivo
Sarcoma-180 [8] = experiment: Antitumor activity against mouse Sarcoma 180 cells allografted in CD-1 mouse assessed as increase in average survival time at 40 mg/kg, ip qd for 6 consecutive days starting 24 hrs post implantation measured relative to control; format: functional; details: route intraperitoneal; method in brief: as §2
Mus musculus [9] = experiment: Toxicity in mouse Sarcoma 180 cells allografted CD-1 mouse assessed as change in body weight at 60 mg/kg, ip qd for 6 consecutive days starting 24 hrs post implantation (reference value: +13.5 %); format: organism-based; set-up: dose 60 mg/kg, route intraperitoneal; details: in vivo
L1210 [10] = experiment: Antitumor activity against mouse L1210 cells allografted in […] mouse assessed as increase in average survival time at 60 to 100 mg/kg, ip qd for 6 consecutive days starting 24 hrs post implantation relative to control
Sarcoma-180 [11] = experiment: Antitumor activity against mouse Sarcoma 180 cells allografted in CD-1 mouse assessed as increase in average survival time at 80 mg/kg, ip qd for 6 consecutive days starting 24 hrs post implantation measured relative to control
L1210 [12] = experiment: Antitumor activity against mouse L1210 cells allografted in CDF-1 mouse assessed as increase in average survival time at 60 to 100 mg/kg, ip qd for 6 consecutive days starting 24 hrs post implantation relative to control; details: dose mg/kg 60-100; route intraperitoneal

With `O=S(=O)(N/N=C/c1ccnc[n+]1[O-])c1ccccc1` the Activity (Mus musculus [1]) was 16.3%, the survival at 80 mg/kg (Sarcoma-180 [2]) was 0% and the survival at 60 mg/kg (Sarcoma-180 [3]) was 0%. For the same molecule, the T/C (Sarcoma-180 [4]) was 97%, the T/C (Sarcoma-180 [5]) was 112% and the survival at 40 mg/kg (Sarcoma-180 [6]) was 0%. The Activity (Mus musculus [7]) was 9.6%, the T/C (Sarcoma-180 [8]) was 89% and the Activity (Mus musculus [9]) was 11.2%. The Activity (L1210 [10]) was “inactive” and the Activity (Sarcoma-180 [11]) was “inactive”.

In the case of `COc1ccc(S(=O)(=O)N/N=C/c2cccn[n+]2[O-])cc1`, the Activity (Mus musculus [1]) is reported as -1.6%, the survival at 80 mg/kg (Sarcoma-180 [2]) is reported as 0% and the survival at 60 mg/kg (Sarcoma-180 [3]) is reported as 20%. The T/C (Sarcoma-180 [4]) was 218%, the T/C (Sarcoma-180 [5]) was 193% and the survival at 40 mg/kg (Sarcoma-180 [6]) was 10%. It also gave an Activity (Mus musculus [7]) of -4.3%, a T/C (Sarcoma-180 [8]) of 231% and an Activity (Mus musculus [9]) of -3.2%. The Activity (L1210 [10]) was “inactive”.

In the case of `O=S(=O)(N/N=C/c1cccc[n+]1[O-])c1ccccc1`, the Activity (Mus musculus [1]) is reported as -2.6%, the survival at 40 mg/kg (Sarcoma-180 [6]) is reported as 20% and the T/C (Sarcoma-180 [8]) is reported as 235%. The T/C (L1210 [12]) was 126%.

Work on `O=S(=O)(N/N=C/c1cccn[n+]1[O-])c1ccccc1` yielded an Activity (Mus musculus [1]) of -2.9%, a survival at 80 mg/kg (Sarcoma-180 [2]) of 40% and a survival at 60 mg/kg (Sarcoma-180 [3]) of 10%. For the same molecule, the T/C (Sarcoma-180 [4]) was 230%, the T/C (Sarcoma-180 [5]) was 274% and the survival at 40 mg/kg (Sarcoma-180 [6]) was 10%. The Activity (Mus musculus [7]) was -3.5%, the T/C (Sarcoma-180 [8]) was 194% and the Activity (Mus musculus [9]) was -3.8%. For the same molecule, the Activity (L1210 [10]) was “inactive”.

With `COc1ccc(S(=O)(=O)N/N=C/c2cccc[n+]2[O-])cc1` the T/C (L1210 [12]) was 234%.

`Cc1ccc(S(=O)(=O)N/N=C/c2cccn[n+]2[O-])cc1` showed an Activity (Mus musculus [1]) of -0.2%, a survival at 80 mg/kg (Sarcoma-180 [2]) of 60% and a survival at 60 mg/kg (Sarcoma-180 [3]) of 20%. The T/C (Sarcoma-180 [4]) was 254%, the T/C (Sarcoma-180 [5]) was 315% and the survival at 40 mg/kg (Sarcoma-180 [6]) was 10%. For the same molecule, the Activity (Mus musculus [7]) was -4.9%, the T/C (Sarcoma-180 [8]) was 164% and the Activity (Mus musculus [9]) was -3.2%. For the same molecule, the Activity (L1210 [10]) was “inactive”.

`Cc1ccc(S(=O)(=O)N/N=C/c2cccc[n+]2[O-])cc1` showed a T/C (L1210 [12]) of 170%.

Molecule `Cc1ccc(S(=O)(=O)N/N=C/c2ccnc[n+]2[O-])cc1` has an Activity (Mus musculus [1]) of 19.6%, a survival at 80 mg/kg (Sarcoma-180 [2]) of 0% and a survival at 60 mg/kg (Sarcoma-180 [3]) of 0%. For the same molecule, the T/C (Sarcoma-180 [4]) was 100%, the T/C (Sarcoma-180 [5]) was 103% and the survival at 40 mg/kg (Sarcoma-180 [6]) was 0%. It also gave an Activity (Mus musculus [7]) of 15.2%, a T/C (Sarcoma-180 [8]) of 115% and an Activity (Mus musculus [9]) of 16.5%. The Activity (L1210 [10]) was “inactive” and the Activity (Sarcoma-180 [11]) was “inactive”.

`COc1ccc(S(=O)(=O)N/N=C/c2ccnc[n+]2[O-])cc1` was tested, and the Activity (Mus musculus [1]) was 20.3%, the survival at 80 mg/kg (Sarcoma-180 [2]) was 0% and the survival at 60 mg/kg (Sarcoma-180 [3]) was 0%. It also gave a T/C (Sarcoma-180 [4]) of 100%, a T/C (Sarcoma-180 [5]) of 94% and a survival at 40 mg/kg (Sarcoma-180 [6]) of 0%. It also gave an Activity (Mus musculus [7]) of 13.9%, a T/C (Sarcoma-180 [8]) of 96% and an Activity (Mus musculus [9]) of 10.8%. The Activity (L1210 [10]) was “inactive” and the Activity (Sarcoma-180 [11]) was “inactive”.
